# Data published in ChEMBL document CHEMBL1128362, “Structure-activity relationships of 9-alkyladenine and ribose-modified adenosine derivatives at rat A3 adenosine receptors” (J Med Chem, 1995).
# Several values for one entry are separate records, joined by “and”; a condition that tells them apart may be missing. Equal values may be shown once. Activity calls are given as the source filed them. The rule behind the calls is not given here.
# What was measured:
# [1] = target: T1, Adenosine receptor A3 (Rattus norvegicus) (UniProt P28647); test: Ability to inhibit the adenylyl cyclase in CHO cells stably transfected with rat Adenosine A3 receptor at the dose of 40(uM); assay type: cell-based
# T1 sequence (whole entry): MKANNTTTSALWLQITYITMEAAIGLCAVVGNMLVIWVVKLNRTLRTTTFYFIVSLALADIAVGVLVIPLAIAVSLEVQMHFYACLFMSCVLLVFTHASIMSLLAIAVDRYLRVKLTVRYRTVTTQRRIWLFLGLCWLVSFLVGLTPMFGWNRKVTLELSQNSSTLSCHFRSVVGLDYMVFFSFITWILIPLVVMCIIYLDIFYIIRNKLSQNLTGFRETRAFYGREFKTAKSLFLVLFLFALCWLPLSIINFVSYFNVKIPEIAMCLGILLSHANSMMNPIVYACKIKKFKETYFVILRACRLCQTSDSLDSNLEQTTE
# Summary of the method: (§1)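 Adenylyl cyclase activity measured in membranes of CHO cells stably transfected with rat brain A3 receptor, following an earlier published method. […] Untransfected CHO cell membranes served as the control.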
# [2] = target: T1, Adenosine receptor A3 (Rattus norvegicus); test: Ratio of the concentration (40 uM) effecting adenylyl cyclase and binding affinity against rat brain Adenosine A3 receptor
# Summary of the method: (§2)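 This ratio is the adenylyl cyclase test concentration (20, 40 or 100 µM) divided by the A3 Ki. The Ki came from [125I]AB-MECA displacement in membranes of CHO cells expressing rat A3 receptor.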
# [3] = target: T1, Adenosine receptor A3 (Rattus norvegicus); test: Ability to inhibit the adenylyl cyclase in CHO cells stably transfected with rat Adenosine A3 receptor at the concentration of 100 uM; assay type: cell-based; summary of the method: as §1
# [4] = target: T1, Adenosine receptor A3 (Rattus norvegicus); test: Agonist elicited inhibition of adenylyl cyclase via rat Adenosine A3 receptor in transfected CHO cells and effect on IB-MECA was determined from dose response curves at the concentration of 100(uM); assay type: functional, cell-based
# Summary of the method: (§3)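 CHO cell membranes stably transfected with rat A3 receptor were used to test for antagonism. Adenylyl cyclase inhibition was elicited by the A3 agonist IB-MECA across a dose-response curve, and test agent at 40 or 100 µM was checked for reversal of the agonist-induced inhibition. The cyclase measurement followed a previously described method.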
# [5] = target: Adenosine receptors; A1 & A3 (Rattus norvegicus) (UniProt P25099+P28647); test: Ratio of the binding affinities against rat brain A1 and A3 receptors, KiA1/KiA3.
# [6] = target: Adenosine receptor A2a and A3 (Rattus norvegicus) (UniProt P30543+P28647); test: Ratio of the binding affinities against rat brain A2a and A3 receptors, KiA2a/KiA3.
# Adenosine receptor A2a and A3 (Rattus norvegicus), sequence (P30543 whole entry, looked up, one chain of several): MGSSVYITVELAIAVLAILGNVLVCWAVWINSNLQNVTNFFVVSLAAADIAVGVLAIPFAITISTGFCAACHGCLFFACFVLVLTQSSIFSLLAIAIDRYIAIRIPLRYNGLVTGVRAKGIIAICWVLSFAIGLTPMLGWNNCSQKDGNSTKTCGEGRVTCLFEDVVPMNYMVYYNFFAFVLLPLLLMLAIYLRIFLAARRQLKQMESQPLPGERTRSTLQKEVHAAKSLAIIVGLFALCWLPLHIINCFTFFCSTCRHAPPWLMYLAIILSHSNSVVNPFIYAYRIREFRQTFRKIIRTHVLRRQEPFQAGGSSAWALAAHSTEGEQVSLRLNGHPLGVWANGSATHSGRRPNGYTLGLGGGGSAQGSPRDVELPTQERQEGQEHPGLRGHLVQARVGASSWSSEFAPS
# [7] = target: T1, Adenosine receptor A3 (Rattus norvegicus); test: Ratio of the concentration (100 uM) effecting adenylyl cyclase and binding affinity against rat brain A3 receptors.; summary of the method: as §2
# [8] = target: T1, Adenosine receptor A3 (Rattus norvegicus); test: Ability to inhibit the adenylyl cyclase in CHO cells stably transfected with rat Adenosine A3 receptor at the concentration of 40(uM); assay type: cell-based; summary of the method: as §1
# [9] = target: T1, Adenosine receptor A3 (Rattus norvegicus); test: Inhibition of Adenosine A3 receptor from rat brain; conditions: concentration not given here
# Summary of the method: (§4)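 Rat brain A3 receptor was stably expressed in CHO cell membranes and labelled with [125I]AB-MECA at 0.3 nM final, in 50 mM Tris/10 mM MgCl2/1 mM EDTA, pH 8.26. Inhibitors were in DMSO, at no more than 2% final. Incubation was 1 h at 37 °C in duplicate, ended by filtration. Nonspecific binding was defined by 200 µM NECA.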
# [10] = target: Adenosine receptor A2a (Rattus norvegicus) (UniProt P30543); test: Binding affinity against Adenosine A2A receptor from rat brain; design: concentration or dose not given beside the values; conditions: concentration not given here
# Adenosine receptor A2a (Rattus norvegicus), sequence (P30543 whole entry): as the sequence (P30543 whole entry, looked up, one chain of several) above
# Summary of the method: (§5)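 Rat A1 receptors came from cerebral cortical membranes with [3H]R-PIA, and rat A2a receptors came from striatal membranes with [3H]CGS 21680. Membranes were pretreated with adenosine deaminase (2 U/mL) for 30 min at 37 °C. Nonspecific binding was defined by 2-chloroadenosine at 10 µM (A1) and 200 µM (A2a).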
# [11] = target: T1, Adenosine receptor A3 (Rattus norvegicus); test: Agonist elicited inhibition of adenylyl cyclase via rat Adenosine A3 receptor in transfected CHO cells and effect on IB-MECA was determined from dose response curves at the concentration of 40(uM); assay type: functional, cell-based; summary of the method: as §3
# Adenosine receptor A2a = Adenosine receptor A2a (Rattus norvegicus, UniProt P30543); test: Binding affinity against adenosine A2A receptor from rat brain.
# Adenosine receptor A2a, sequence (P30543 whole entry): as the sequence (P30543 whole entry, looked up, one chain of several) above
# Adenosine receptor A3 = target: T2, Adenosine receptor A3 (Rattus norvegicus, UniProt P28647); test: Binding affinity against adenosine A3 receptor (rat) stably expressed in CHO cell membranes.; summary of the method: as §4
# T2 sequence (P28647 whole entry): T1 sequence (whole entry)
# [12] = target: T1, Adenosine receptor A3 (Rattus norvegicus); test: Ability to inhibit the adenylyl cyclase in CHO cells stably transfected with rat Adenosine A3 receptor at the concentration of 20(uM); assay type: cell-based; summary of the method: as §1
# [13] = target: T1, Adenosine receptor A3 (Rattus norvegicus); test: Ratio of the concentration (20 uM) effecting adenylyl cyclase and binding affinity against rat brain A3 receptors; summary of the method: as §2
# [14] = target: T1, Adenosine receptor A3 (Rattus norvegicus); test: Ratio of the concentration (40 uM) effecting adenylyl cyclase and binding affinity against rat brain A3 receptors.; summary of the method: as §2
# [15] = target: T3, Adenosine receptor A1 (Rattus norvegicus) (UniProt P25099); test: Inhibition of Adenosine A1 receptor from rat brain.; conditions: concentration not given here; summary of the method: as §5
# T3 sequence (whole entry): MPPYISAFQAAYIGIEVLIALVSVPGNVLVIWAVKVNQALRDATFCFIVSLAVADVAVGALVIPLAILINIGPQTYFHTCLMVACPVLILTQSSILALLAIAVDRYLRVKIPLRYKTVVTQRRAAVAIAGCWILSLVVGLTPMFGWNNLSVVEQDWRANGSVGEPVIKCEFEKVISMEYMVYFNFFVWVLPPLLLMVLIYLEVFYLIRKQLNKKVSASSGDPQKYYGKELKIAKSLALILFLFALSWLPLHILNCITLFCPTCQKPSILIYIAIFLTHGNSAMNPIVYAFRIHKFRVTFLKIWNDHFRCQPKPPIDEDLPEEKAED
# Adenosine receptor A1 = target: T4, Adenosine receptor A1 (Rattus norvegicus, UniProt P25099); test: Binding affinity against adenosine A1 receptor from rat brain.
# T4 sequence (P25099 whole entry): T3 sequence (whole entry)
# [16] = target: T1, Adenosine receptor A3 (Rattus norvegicus); conditions: CHO
# [17] = target: T1, Adenosine receptor A3 (Rattus norvegicus); conditions: CHO; remark: listed apart in the source
# [18] = target: T1, Adenosine receptor A3 (Rattus norvegicus); conditions: CHO; remark: listed apart in the source
structure (smiles),measurement,setting,value
CS[C@H]1OC(n2cnc3c(N)ncnc32)[C@H](O)[C@@H]1O (stereo partly drawn),inhibition,[1],19.7%
same,Ratio,[2],28
CSc1nc(NCc2cccc(I)c2)c2ncn(C)c2n1,inhibition,[3],19.5%
same,Effect,[4],0
same,Ratio,[5],6.3
same,Ratio,[6],5.5
same,Ratio,[7],330
CCCCCC[C@@H]([C@@H](C)O)n1cnc2c(N)ncnc21,inhibition,[8],5.9%
same,inhibition,[9],57%
same,inhibition,[10],60%
same,Effect,[11],0
Cn1cnc2c(NC3CCCC3)ncnc21,Ki,Adenosine receptor A2a,11 µM
same,Ki,Adenosine receptor A3,1330 µM
same,Ratio,[5],0.00041
same,Ratio,[6],0.0083
Cn1cnc2c(NCc3cccc(I)c3)nc(Cl)nc21,Ratio,[5],0.0088
same,Ratio,[6],0.053
CNC(=O)[C@@H]1C[C@@H](OC(C)=O)[C@H](n2cnc3c(NCc4cccc(I)c4)nc(Cl)nc32)O1,inhibition,[12],12.7%
same,Ratio,[13],320
same,Ratio,[5],12
same,Ratio,[6],250
CNC(=O)[C@@H]1C[C@@H](O)[C@H](n2cnc3c(NCc4cccc(I)c4)nc(Cl)nc32)O1,inhibition,[8],35.2%
same,Ratio,[14],1200
same,Ratio,[5],31
same,Ratio,[6],140
same,Ratio,[7],3000
O=C(O)Cn1cnc2c(NCc3cccc(I)c3)ncnc21,inhibition,[10],9%
same,inhibition,[15],17%
CSc1nc(NCc2cccc(I)c2)c2ncn(C[C@H](O)CO)c2n1,inhibition,[8],5.5% and 7.3%
same,Ki,Adenosine receptor A2a,78.9 µM
same,Ki,Adenosine receptor A3,8.59 µM
same,Ratio,[14],4.6
same,Ratio,[5],0.16
same,Ratio,[6],9.2
same,Ki,Adenosine receptor A1,1.34 µM
same,Effect,[16],0
CNC(=O)[C@@H]1C[C@@H](OS(C)(=O)=O)[C@H](n2cnc3c(NCc4cccc(I)c4)nc(Cl)nc32)O1,Ratio,[5],0.18
same,Ratio,[6],5.8
CNC(=O)[C@H]1O[C@@H](n2cnc3c(NCc4cccc(I)c4)ncnc32)[C@H](O)[C@@H]1O,inhibition,[3],44.4%
same,Effect,[17],inactive
same,Effect,[18],inactive
CCn1cnc2c(NC3CCCC3)ncnc21,inhibition,[9],30%
same,Ratio,[5],< 1
same,Ratio,[6],< 1
CNC(=O)[C@@H]1C[C@@H](F)[C@H](n2cnc3c(NCc4cccc(I)c4)nc(Cl)nc32)O1,inhibition,[3],11.2%
same,Ki,Adenosine receptor A2a,98 µM
same,Ki,Adenosine receptor A3,17.8 µM
same,Ratio,[5],0.08
same,Ratio,[6],5.5
same,Ki,Adenosine receptor A1,1.42 µM
same,Ratio,[7],5.6
Cn1cnc2c(NCc3cccc(I)c3)nc(Sc3ccncc3)nc21,Ratio,[5],0.0051
same,Ratio,[6],0.07
Cn1cnc2c(NCc3cccc(I)c3)nc(NN)nc21,Ratio,[5],0.05
same,Ratio,[6],0.18
CNC(=O)C1OC(n2cnc3c(NC(=O)c4cccc(I)c4)nc(Cl)nc32)C(OC(=O)c2ccccc2)C1OC(=O)c1ccccc1 (stereo not drawn),inhibition,[9],55%
same,inhibition,[10],7%
same,inhibition,[15],21%
CNC(=O)[C@@H]1C[C@H](N)[C@H](n2cnc3c(NCc4cccc(I)c4)nc(Cl)nc32)O1,inhibition,[10],2%
Nc1nc(Cl)nc2c1ncn2[C@@H]1O[C@H](CO)[C@@H](O)[C@@H]1O,inhibition,[8],16.1%
same,Ki,Adenosine receptor A3,14 µM
same,Ki,Adenosine receptor A1,24.2 µM
CC(O)[C@@H]1O[C@@H](n2cnc3c(N)ncnc32)[C@H](O)[C@@H]1O (stereo partly drawn),inhibition,[8],0%
same,Ki,Adenosine receptor A2a,54.7 µM
same,Ki,Adenosine receptor A3,6 µM
same,Ratio,[5],< 1
same,Ratio,[6],< 1
same,Ki,Adenosine receptor A1,150 µM
CNC(=O)[C@@H]1C[C@H](N=[N+]=[N-])[C@H](n2cnc3c(NCc4cccc(I)c4)nc(Cl)nc32)O1,inhibition,[3],27.8%
same,inhibition,[12],25.7% and 18%
same,Ratio,[13],3.3
same,Ratio,[5],0.067
same,Ratio,[6],4.7
same,Ratio,[7],17
CC(C)[Si]1(C(C)C)OC[C@H]2O[C@@H](n3cnc4c(NCc5cccc(I)c5)nc(Cl)nc43)[C@H](O)[C@@H]2O[Si](C(C)C)(C(C)C)O1,inhibition,[3],8.7%
same,inhibition,[10],18%
same,Ratio,[5],5.1
same,Ratio,[6],> 7
same,Ratio,[7],7.6
COc1nc(NCc2cccc(I)c2)c2ncn(C)c2n1,Ratio,[5],0.027
same,Ratio,[6],0.068
Cn1cnc2c(NCc3cccc(I)c3)nc(N)nc21,Ratio,[5],0.14
same,Ratio,[6],0.08
OCCn1cnc2c(NCc3cccc(I)c3)ncnc21,Ratio,[5],0.37
same,Ratio,[6],0.24
CNC(=O)[C@H]1O[C@@H](n2cnc3c(NCc4cccc(I)c4)nc(Cl)nc32)[C@@H]2OC(=S)O[C@@H]21,Ratio,[5],15
same,Ratio,[6],71
same,Ratio,[7],8200
CNC(=O)[C@@H]1CC[C@H](n2cnc3c(NCc4ccccc4)nc(Cl)nc32)O1,inhibition,[8],7.5% and 10.8%
same,Ratio,[14],1.3
same,Ratio,[5],0.37
same,Ratio,[6],7.1
same,Effect,[11],0
CN(C)c1nc(NCc2cccc(I)c2)c2ncn(C)c2n1,Ratio,[5],0.099
same,Ratio,[6],0.66
OC[C@@H](O)Cn1cnc2c(NCc3cccc(I)c3)ncnc21,Ratio,[5],0.55
same,Ratio,[6],0.76
N#CCCCn1cnc2c(NCc3cccc(I)c3)ncnc21,Ratio,[5],0.032
same,Ratio,[6],0.1
CNc1nc(NCc2cccc(I)c2)c2ncn(C)c2n1,Ratio,[5],0.67
same,Ratio,[6],3.7
Cn1cnc2c(NCc3cccc(I)c3)ncnc21,Ratio,[5],0.12
same,Ratio,[6],0.046
CNC(=O)[C@H]1C[C@@H](n2cnc3c(NCc4cccc(I)c4)ncnc32)[C@H](O)[C@@H]1O,Ki,Adenosine receptor A3,19.5 µM
same,inhibition,[10],28.5%
same,Ratio,[5],1.8
same,Ratio,[6],> 1
same,Ki,Adenosine receptor A1,35.9 µM
